# Source: PubChem BioAssay (Columbia University Molecular Screening Center)
# The sample as a whole holds a higher share of hits than the screen did.
# INS promoter act = TRM-6 insulin promoter activation. AID 1296. activation, % at 2 µM. hit rate 0.81% among 130,000. TRM-6 cells, insulin promoter eGFP reporter, imaging; plate-scaled: unstimulated 0, stimulated control 100;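 active = activation at 2 µM above a set limit, confirmed on inspection of the cell images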;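 note: share of cells whose green reporter signal exceeds an intensity cutoff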
#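 System: human fetal islet-derived TRM-6 cells with tamoxifen-inducible insulin promoter–eGFP reporter; input: seeding density of 1,000 cells per well; buffer or medium: Low-glucose (5.5 mM) medium with tamoxifen; incubation: compound exposure 48 h, 37 °C; measured by: high-content imaging of fixed cells with Hoechst nuclear stain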
# * = called active by the depositor.
SMILES,INS promoter act
CC(C)OCCCNC(=O)c1ccccc1Oc1ccccc1,346.2
COc1cc(/C=C(/Sc2nnc(-c3ccc(F)cc3)o2)C(=O)O)ccc1OC(F)F,-6.7
CCCN1C(=O)c2ccc(C(=O)NCc3ccco3)cc2C1=O,-42.9
O/N=C/c1cc(Cl)ccc1OCc1ccccc1Cl,0.0
O=C(c1ccccc1)c1ccc(CN2C(=O)c3ccccc3C2=O)o1,394.1
O=C(NNC(=O)c1ccc([N+](=O)[O-])cc1Cl)c1ccncc1,-7.9
CC(C)(C)NC(=O)c1cnn(-c2ccccc2)c1NC(=O)c1ccccc1,0.0
COc1ccc(F)cc1S(=O)(=O)NC1CCCC1,82.9*
CC(=O)c1ccc(NC(=O)CCCN2C(=O)/C(=C/C(C)=C/c3ccccc3)SC2=S)cc1,0.0
O=C(Cn1ncc(Cl)c(Cl)c1=O)c1ccc(Cl)cc1,8.3
COc1cc2c3nnc(-c4ccccc4)c-3cn(Cc3ccccc3F)c2cc1OC,525.0*
COc1ccccc1NS(=O)(=O)c1ccc(NC(=O)Cc2cccs2)cc1,9.1
Cc1cc(N2C(=O)CC(N3CCN(c4ccc(C(=O)c5cccs5)cc4)CC3)C2=O)no1 (stereo not drawn),437.5*
C=CCSc1nc(N)c(C(=O)Nc2ccccc2C)cc1C(N)=O,-7.7
CC(C)OP(=O)(c1ccc(N(C)C)cc1)C(O)c1ccncc1 (stereo not drawn),-8.3
O=C(O)c1ccc(NC(=O)C2(c3ccccc3)CCOCC2)cc1,493.8*
Cc1cccc(-c2cc(C(=O)Nc3ccc4c(c3)OCCO4)c3ccccc3n2)c1,-3.3
CCOC(=O)CSc1nc2ccccc2c(=O)n1CCN1CCOCC1,4.5
Cc1ccc(NC(=O)CNC2CCS(=O)(=O)C2)cc1C (stereo not drawn),-2.9
Cc1ccccc1C(=O)N1CCC(C(=O)Nc2ccc3c(c2)OCO3)CC1,-6.9
CC1=C(C(=O)Nc2ccc(Br)cc2)C(c2ccco2)NC(=O)N1 (stereo not drawn),-67.7
Cc1nonc1NC(=O)CSc1nc2c(C)cccc2cc1C#N,809.1*
CC(=O)C1=C(c2ccccc2)OC(N)=C(C#N)C1c1ccc(O)cc1 (stereo not drawn),-9.4
Cc1ccc(NC(=O)CCC(=O)OCC(=O)c2ccc(-c3ccccc3)cc2)cc1,-24.2
O=C(CSCc1ccc(Cl)cc1)NCC1CCCO1 (stereo not drawn),9.1
SMILES,INS promoter act
O=[N+]([O-])c1ccc(N/N=C/c2ccc[nH]2)cc1,244.8*
COc1ccc(C(=O)N2CCOC2CNC(=O)C(=O)NCc2ccco2)cc1 (stereo not drawn),0.0
CNC(=O)CSc1nc(-c2ccccc2)c(-c2ccccc2)[nH]1,0.0
COCC(=O)Nc1nnc(Cc2ccc(OC)cc2)s1,-6.7
C[N+]1(CC(=O)OCCCc2ccccc2)CCCCC1,350.0*
O=C(c1c[nH]c2ccc(S(=O)(=O)N3CCC4(CC3)OCCO4)cc2c1=O)N1CCOCC1,0.0
Cc1ccc(-c2nnn(CC(=O)N(c3cccc(F)c3)C(C(=O)NC3CCCC3)c3ccco3)n2)o1 (stereo not drawn),3.8
CCC(=O)Oc1c(-c2ccccc2)c2nc3ccccc3nc2c2ccccc12,376.2
CCn1ncc(Br)c1C(=O)Nc1ccc(F)c([N+](=O)[O-])c1,238.5
CCCS(=O)(=O)C(=C(Nc1ccccc1)Nc1ccccc1)S(=O)(=O)CCC,3.6
O=C1C(c2ccnc3ccccc23)=C(O)c2ccccc21,129.5
O=C(c1ccccn1)N(Cc1ccco1)C1(C(=O)NC2CCCC2)CCCCC1,80.6*
CCCc1cc(=O)[nH]c(SCC(=O)N2CCN(S(=O)(=O)c3ccc(Cl)cc3)CC2)n1,-6.5
CC(Sc1nc(NCc2ccccc2)nc(N2CCOCC2)n1)C(=O)Nc1ccccc1 (stereo not drawn),7.7
Cc1ccc(-c2ccc(=O)n(CC(=O)N3CCN(c4cc(Cl)ccc4C)CC3)n2)cc1,-8.6
COc1ccc(N2CC(C(=O)NCCCN3CCOCC3)CC2=O)cc1 (stereo not drawn),0.0
CCOc1ccc(C=NC23CN4CN(CN(C4)C2)C3)cc1,190.9*
Nc1ccc(C#Cc2ccccc2)cc1,207.1*
CCOc1c2c(nc3ccc(Cl)cc13)CCC2,-71.4
CC(C)c1nnc(NC(=O)Cc2ccccc2[N+](=O)[O-])s1,0.0
CCC(=O)NNc1nc2c(Cl)cccc2s1,5.3
N#CCC(=O)c1sccc1-n1cccc1,-7.1
Cc1ccc(NC(=O)C2CC(=O)n3c(nc4ccccc43)N2)cc1Cl (stereo not drawn),-73.3
O=C(COC(=O)[C@@H]1CC(O)CN1S(=O)(=O)c1ccccc1[N+](=O)[O-])Nc1ccc2ccccc2c1 (stereo partly drawn),5.1
COc1ccccc1NS(=O)(=O)c1ccc(N/N=C/c2c(C)nn(-c3ccccc3)c2N2CCCC2)c([N+](=O)[O-])c1,-3.9
SMILES,INS promoter act
N#Cc1c(Sc2ncc(C(F)(F)F)cc2Cl)nsc1C/C=N\OCc1ccccc1Br,3.2
Cc1c(C(=O)OC(C)C)sc(NC(=O)C2CCCO2)c1C(=O)OC(C)C (stereo not drawn),3.3
CC(=O)c1cccc(NC(=O)N2CCCC2C(=O)Nc2ccc3c(c2)OCCO3)c1 (stereo not drawn),492.9*
O=[N+]([O-])c1ccc(Cc2nnc(-c3ccccc3Cl)o2)cc1,343.8*
CCOc1ccc(N2C(=O)/C(=C/c3cccs3)N(CC(=O)OC)C2=S)cc1,-4.4
COc1ccc(S(=O)(=O)n2nc(C)cc2C)c(C)c1C,-7.1
CCOC(=O)N1CCC(NC(=O)C(NS(=O)(=O)c2ccc3c(c2)CCN3C(C)=O)C(C)C)CC1 (stereo not drawn),123.1
CC1CCCCN1C(=O)c1ccc(COc2ccc([N+](=O)[O-])cc2)o1 (stereo not drawn),380.0*
Cc1ccc(NC(=O)COC(=O)CCC(=O)c2cccs2)cc1,7.7
O=C(COC(=O)c1ccc(Br)o1)NCC1CCCO1 (stereo not drawn),0.0
Cc1c(NC(=O)CN2C(=O)NC3(CCCCC3)C2=O)c(=O)n(-c2ccccc2)n1C,-8.3
O=C(Nc1ccc(OCC(F)(F)C(F)F)cc1)c1ccncc1,-5.9
COC(=O)CSc1nc(-c2ccccc2)nc2ccccc12,-5.3
O=S(=O)(c1ccc(N2CCCC2)cc1)C(F)(F)F,109.5
CN1CCN(C(=O)c2ccc(N3CCCC3=O)cc2)CC1,0.0
CC(NCc1ccco1)C(=O)N1CCc2ccccc2C1 (stereo not drawn),-5.7
Cc1c(NC(=O)COC(=O)CCC(=O)c2ccc(Cl)cc2)c(=O)n(-c2ccccc2)n1C,8.3
O=C1CSc2ccc(C(=O)Nc3cccc(S(=O)(=O)Nc4ccc(Br)cc4)c3)cc2N1,0.0
Cc1cnc(C(=O)NCC(c2ccccc2)c2ccccc2)cn1,9.1
CCOC(=O)CSc1ncnc2c1cnn2-c1ccccc1,121.4*
CCC(C)(C(=O)NC1CCCC1)N(Cc1cccs1)C(=O)Cc1cccs1 (stereo not drawn),82.8*
OC(CNCC1CCCO1)Cn1c2ccc(Cl)cc2c2cc(Cl)ccc21 (stereo not drawn),88.9*
O=S(=O)(NCc1ccco1)N1CCOCC1,493.8*
Cc1cc(C(=O)OCC(=O)c2c(N)n(C)c(=O)n(C)c2=O)c(C)n1-c1ccccc1,-8.3
CN(CC(=O)Nc1nc2ccccc2s1)S(=O)(=O)c1ccccc1,7.9
O=C(CSc1nc2c(sc3ccccc32)c(=O)n1CCCN1CCCC1)NCc1ccco1,0.0
O=C(COc1ncnc2ccccc12)N1CCN(S(=O)(=O)c2ccc(Cl)cc2)CC1,3.6
O=C(c1ccccc1)c1ccc(N2CCNCC2)cc1,186.4
O=S(=O)(NCc1ccc2c(c1)OCO2)c1cccc2cccnc12,0.0
